Screening results as filed in PubChem.
Tb MetRS inh – blocks T. brucei methionyl-tRNA synthetase activity. inhibition, % at 11.9 µM. 0.4% of 360,000 active. purified T. brucei MetRS, ATP depletion, Kinase-Glo luminescence;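 active = inhibition above a per-plate cutoff of the control wells' mean inhibition plus 3 SD, cut at about 5.5% in these data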;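 note: 0% = DMSO wells median and 100% = median of wells with control inhibitor compound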
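Material: T. brucei methionyl-tRNA synthetase, purified; reagent: substrates ATP, L-methionine and bulk Escherichia coli tRNA; dosing: 11.9 µM single point; timing: 15 min plus 2 h at 25 °C; detection: luminescence of leftover ATP; evaluation: % inhibition; control set: DMSO-only wells as low control; replicates: singlicate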
TAG inh – inhibitors of triacylglycerol accumulation | H9c2 cells, Nile Red lipid (TAG) fluorescence; cells loaded with 200 µM oleic acid | inhibition, % at 12.5 µM | 0.66% of 230,000 active;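 active = pattern-corrected inhibition of lipid staining of at least 50% with the nuclear-stain viability signal not falling by more than 50%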;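 note: 0% = DMSO wells and 100% = triacsin C control wells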
NTR1 ag – activates human neurotensin receptor 1. P30989. NTR1-U2OS beta-arrestin-GFP spot imaging, agonist mode. AID 493036. activation, % at 20 µM. 0.17% of 330,000 active;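 active = activation at or above 40% of the spot to cytoplasm intensity ratio, with at least 20 cells analyzed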;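 note: 0% = DMSO without peptide and 100% = 100 nM NTR1 peptide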
aDG glyco act – increases alpha dystroglycan glycosylation. activation, % at 10 µM. AID 624168. Pro5-aDG cells, alpha-DG glycosylation AlphaScreen (IIH6); 0% Pro5, 100% B10-LARGE cell signal. 0.22% of 360,000 active;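 active = activation of at least 8% versus controls, or a plate z-score of at least 8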;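 note: Pro5 are CHO cells carrying HIG-tagged alpha-DG that lacks glycosylation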
MC4R antagonist – human MC4R antagonism in cAMP assay; P32245; MC4R-expressing cells, MTII-stimulated cAMP, LANCE TR-FRET; inhibition, % at 6.5 µM; 0.48% of 360,000 active; AID 540295;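 active = inhibition above its plate's cutoff, the mean of tested wells on that plate plus 3 SD, cut at about 29% in these data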;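 note: 0% = Melanotan II alone and 100% = Melanotan II plus saturating MCL0020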
Target sequence (P32245 whole entry, looked up): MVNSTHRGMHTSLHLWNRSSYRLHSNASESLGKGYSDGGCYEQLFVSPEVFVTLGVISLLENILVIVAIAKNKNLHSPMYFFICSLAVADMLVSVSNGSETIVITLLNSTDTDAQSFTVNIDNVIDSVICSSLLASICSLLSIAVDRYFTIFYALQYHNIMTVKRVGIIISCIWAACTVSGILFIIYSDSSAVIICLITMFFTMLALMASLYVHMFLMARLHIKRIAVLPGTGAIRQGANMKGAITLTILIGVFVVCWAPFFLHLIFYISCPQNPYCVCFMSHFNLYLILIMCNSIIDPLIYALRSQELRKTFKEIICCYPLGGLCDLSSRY
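Material: U2OS-MC4R stable cell line | Reagent: Melanotan II challenge after compound preincubation | Doses: One concentration, 6.5 µM nominal | Incubation: 30-min compound preincubation, 1-h Melanotan II challenge, 1-h detection, room temperature | Signal: TR-FRET cAMP assay | Replicates: One well per compound, no replicates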
MC4R ag barr – activates human MC4R beta-arrestin recruitment | U2OS MC4R beta-arrestin complementation, luminescence; percent of melanotan II response, DMSO zero | activation, % at 8.9 µM | 0.98% of 360,000 active | AID 540308;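 active = activation above a per-plate cutoff, the mean activation of sample wells on that plate plus 3 SD, cut at about 8% in these data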
TAG conf – confirmation of triacylglycerol accumulation inhibitors; shares compounds with TAG inh; H9c2 lipid accumulation, Nile Red fluorescence; cells loaded with 200 µM oleic acid; inhibition, % at 12.5 µM; 71% of 990 active; AID 651629;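 active = mean inhibition across replicates of 40% or more; inactive = mean inhibition below 40%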;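 note: plate controls were DMSO only wells for no effect and Triacsin C treated wells for full effect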
An asterisk follows results filed as active; / = no result shown. In the library only some 2.4% were active in any assay of this set; here they are far more common.

SMILES	Tb MetRS inh	TAG inh	NTR1 ag	aDG glyco act	MC4R antagonist	MC4R ag barr	TAG conf
C=CCC[C@H](Cc1ccc(F)cc1)C(=O)OC[C@@H](NC(=O)[C@@H](CC=C)CC(=O)N(CCO)Cc1ccccc1)C(C)(C)C	0	87*	9	0	10	-1	93*
CC(C)CN(C#N)c1nc(N2CCOCC2)nc(N2CCOCC2)n1	-1	62*	-3	0	2	0	45*
c1cc(C2CCCCC2)ccc1Oc1nc(N2CCOCC2)nc(N2CCOCC2)n1	0	80*	10	0	1	1	52*
O=C(CCCN1CCC(C(O)c2ccc(F)cc2)CC1)c1ccc(F)cc1 (configuration not stated)	-1	/	/	0	/	/	/
COc1ccc2[nH]c3c(c2c1)CCN1C(=O)C(CC(=O)NCC24CC5CC(CC(C5)C2)C4)C[C@H](C(=O)N(C(C)C)C(C)C)[C@@]31C (some centres not stated)	0	51*	5	0	1	1	59*
Cc1cc2nc(-c3ccc(C#N)cc3)c(Cc3ccsc3)n2c(C)c1Br	-1	/	/	1	/	/	/
CCCCCc1cc(=O)oc2c(C(CCN(CC)CC)c3ccc(OC)cc3)c(OC)cc(OC)c12 (configuration not stated)	0	73*	28	2	7	1	68*
Cc1cccn2c(=O)c(C(=O)NC3CCCCC3)c(O)nc12	0	/	2	0	16	4	/
COc1ccc2cc(Br)ccc2c1CC(=O)NC1CC(C)(C)NC(C)(C)C1	-1	64*	-1	1	3	1	12
COc1ccc(N2CCN(CC(=O)c3c(C)n(C)c4ccc(OC)cc34)CC2)cc1	0	55*	8	0	13	1	-92
Cc1ccccc1NC(=O)CSc1nnc2ccc(-c3cccnc3)nn12	-1	11	2	0	7	1	/
CC(=O)Nc1cccc(-c2ccnc3c2CC(C(=O)NCc2cccs2)O3)c1 (configuration not stated)	0	42	/	0	-14	-1	/
COc1ccc(-c2cc(-c3cc(OC)ccc3O)[nH]n2)cc1	0	-6	4	1	-3	5	/
Nc1c(Cl)cc(-c2csc(N3CCCC3c3nc4cc(Cl)c(N5CCCCC5)cc4n3CCCO)n2)cc1Cl (configuration not stated)	0	93*	0	0	10	1	128*
COc1ccc(OC)c(N(CCN2C(=O)c3ccccc3C2=O)C(=O)CCl)c1	0	52*	/	0	1	4	53*
COc1ccc(CC(=O)Oc2ccc(C)cc2Br)cc1S(=O)(=O)N1CCOCC1	0	8	0	0	19	1	/
CC(C)[C@@H](C(=O)N[C@@H](CCc1ccc(O)cc1)C(=O)O)N(C)C(=O)[C@H](CO)NC(=O)[C@@H](O)[C@H](N)CCCCCCCCl	1	/	/	0	3	1	/
CCN(CC)c1ccc(/C=N/Nc2nc(C)cc(C)n2)cc1	0	51*	0	1	-9	-1	30
COc1ccc(C2c3cc4c(cc3OC(N3CCOCC3)C2C)OCO4)c(OC)c1 (configuration not stated)	0	55*	/	0	8	1	75*
COc1cccc(OCC(O)CN2CCN(c3ccc(Cl)cc3)CC2)c1 (configuration not stated)	-1	/	2	0	-9	1	/
COc1ccc(C(C(=O)NC(C)(C)C)N(Cc2ccco2)C(=O)CCC(=O)Nc2cc(C)on2)cc1 (configuration not stated)	-1	56*	0	0	7	-1	46*
CCCc1cc(N2CCCC2)n2nc(C)c(-c3ccccc3)c2n1	0	66*	7	1	15	1	41*
C#CCN(C[C@@H]1[C@@H](OC(=O)NCc2ccco2)[C@@H](OC(=O)NCc2ccco2)CN(C(=O)OC(C)C)N1C(=O)OC(C)C)S(=O)(=O)c1ccc(C)cc1	0	55*	/	0	11	-1	62*
